Assay outcomes deposited in PubChem BioAssay by several laboratories.
Shown are actives, neighbours in structure and some others; about 2.5% of the full set was active somewhere.
SR-BI HDL uptake = inhibitors of mouse SR-BI mediated HDL lipid uptake | Q61009 | ldlA[mSR-BI] CHO cells, DiI-HDL uptake fluorescence, 3 h | inhibition, % at 12.5 µM | 320,000 tested, 0.96% active;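 active means mean replicate inhibition of at least 70% and a set share of replicates each scoring 70 or more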;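 further: 0% = median of neutral control wells and 100% = median of positive control wells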
Target sequence (Q61009 whole entry, looked up): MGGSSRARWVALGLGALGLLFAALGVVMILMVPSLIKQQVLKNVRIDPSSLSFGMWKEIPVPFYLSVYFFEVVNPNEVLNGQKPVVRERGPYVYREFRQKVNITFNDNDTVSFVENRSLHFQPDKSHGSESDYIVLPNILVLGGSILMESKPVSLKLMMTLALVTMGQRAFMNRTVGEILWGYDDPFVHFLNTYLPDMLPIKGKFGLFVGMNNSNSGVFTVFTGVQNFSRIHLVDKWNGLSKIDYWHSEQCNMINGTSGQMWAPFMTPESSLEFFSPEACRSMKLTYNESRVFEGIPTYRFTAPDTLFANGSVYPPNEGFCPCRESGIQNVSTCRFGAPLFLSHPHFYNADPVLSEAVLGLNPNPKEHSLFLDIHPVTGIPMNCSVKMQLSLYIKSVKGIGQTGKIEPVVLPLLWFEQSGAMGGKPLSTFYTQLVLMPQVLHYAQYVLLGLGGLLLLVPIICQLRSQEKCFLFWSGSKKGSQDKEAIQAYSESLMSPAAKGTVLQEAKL
TAG inh = reduces triacylglycerol accumulation in H9c2 cells | Nile Red lipid (TAG) fluorescence; cells loaded with 200 µM oleic acid | inhibition, % at 12.5 µM | 230,000 tested, 0.66% active | AID 651582;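 active means pattern-corrected inhibition of lipid staining of at least 50% with the nuclear-stain viability signal not falling by more than 50%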;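 further: 0% = DMSO wells and 100% = triacsin C control wells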
Vif imaging = blocks HIV Vif function; 340,000 tested, 0.35% active; inhibition, % at 7.49 µM; HEK293T cells, Vif self-association by quenched fluorescence, imaging, 24 h; AID 602346; in the data active means inhibition above about 50%, passing the limit was not always enough
SR-BI DiI-HDL act = activators of SR-BI mediated HDL lipid uptake | 320,000 tested, 0.096% active | activation, % at 12.5 µM | CHO ldlA[mSR-BI] cells, DiI-HDL uptake fluorescence, 3 h; 100 = double the neutral-control signal | AID 504775;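 active means mean replicate activation of at least 60% and every replicate at or above 60%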;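 further: 0% = median plate neutral-control signal and 100% = twice that signal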
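Test system: SR-BI-overexpressing, LDLR-lacking CHO cells; Medium: Ham's F12 with 0.5% BSA, HEPES 25 mM, pH 7.4; Schedule: 3 h, 37 °C; Technique: bottom-read fluorescence, 550/595 nm.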
SMARCA2 act = SMARCA2 function activation, primary screen. activation, % at 9.1 µM. 370,000 tested, 1% active. MG213 cells, MMTV-luciferase reporter, dexamethasone, overnight. AID 652017; in the data active means activation above about 7.8%;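 further: 0% = vehicle wells and 100% = reference activator wells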
SMARCA2 conf = SMARCA2 activation, confirmation screen; shares compounds with SMARCA2 act; MG213 cells, MMTV-luciferase with dexamethasone, luminescence, overnight; MG213 cells expressing E1A, Rb sequestered; DMSO wells 0%, reference activator 100%; activation, % at 9.1 µM; 3,500 tested, 30% active; AID 652260;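 active means activation above its plate's cutoff, the mean activation of tested wells plus 3 SD, cut at about 7.9% in these data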
VP16 Luc act = GAL4-VP16 reporter activation counter-screen | shares compounds with SMARCA2 act | HEK293 GAL4-VP16 pG5luc reporter, luciferase luminescence; scaled: DMSO wells 0%, SAHA wells 100% | activation, % at 9.1 µM | 3,500 tested, 41% active;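 active means activation above the solvent-only control well mean plus 3 SD, averaged across control plates, cut at about 5.2% in these data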
* hit, by the source's call.

How did CCOC(=O)c1ccc(CNCc2ccc(C)cc2)cc1 do in these assays?
SR-BI HDL uptake: -4.9; Vif imaging: 0.3; SR-BI DiI-HDL act: 4.9; SMARCA2 act: 9.1*; SMARCA2 conf: -1.9; VP16 Luc act: 0.3

What do the screens show for `CC(C)C[C@@H]1NC(=O)[C@H]2C[C@]3(c4ccccc4)c4ccccc4N[C@H]3N2C1=O`?
SMARCA2 act: -3.4

What do the screens show for `CCNc1ccc(C(=O)OCC)cc1NC(=O)c1cccc(S(=O)(=O)N(C)c2ccccc2)c1`?
SR-BI HDL uptake: 56.7; Vif imaging: -12.3; SR-BI DiI-HDL act: -56.7; SMARCA2 act: -3.7

What do the screens show for `Cc1ccc(-c2nnc(-c3cc(C)on3)o2)cc1`?
SR-BI HDL uptake: -26.0; TAG inh: 6.4; Vif imaging: -7.2; SR-BI DiI-HDL act: 26.0; SMARCA2 act: 9.0*; SMARCA2 conf: 7.0; VP16 Luc act: 9.2*

How did CC1CN(c2nc3ccccc3nc2SCC(=O)N2CCN(S(=O)(=O)c3ccc(F)cc3)CC2)CC(C)O1 (stereo not given) do in these assays?
SMARCA2 act: -3.6

What do the screens show for `NC(=O)c1ccc(N=Cc2ccc([N+](=O)[O-])s2)cc1`?
SR-BI HDL uptake: 3.1; SR-BI DiI-HDL act: -3.1; SMARCA2 act: 8.9*; SMARCA2 conf: -13.0; VP16 Luc act: 4.7

What do the screens show for `Cc1cccc(CN2C(=O)/C(=C\c3ccc(C(=O)NCCCN4CCN(C)CC4)cc3)Oc3ccccc32)c1`?
SR-BI HDL uptake: 29.2; Vif imaging: -21.3; SR-BI DiI-HDL act: -29.2; SMARCA2 act: 8.5*; SMARCA2 conf: 11.6*; VP16 Luc act: -1.2

Results for O=C(Nc1cnc2sccn2c1=O)c1ccccc1Cl ?
SR-BI HDL uptake: -14.4; Vif imaging: 3.9; SR-BI DiI-HDL act: 14.5; SMARCA2 act: 8.0*; SMARCA2 conf: 15.3*; VP16 Luc act: 11.3*

What do the screens show for `COc1ccccc1C(=O)NNC(=O)CCC(=O)NCc1ccccc1`?
SR-BI HDL uptake: -15.8; TAG inh: 3.9; Vif imaging: 19.8; SR-BI DiI-HDL act: 15.8; SMARCA2 act: 1.1

How did COc1ccc(NC(=O)C2CCCN(c3ncccn3)C2)cc1 (stereo not given) do in these assays?
SR-BI HDL uptake: -0.5; Vif imaging: 4.6; SR-BI DiI-HDL act: 0.5; SMARCA2 act: 8.4*; SMARCA2 conf: 6.2; VP16 Luc act: 5.2*

Results for Cc1cccc(NC(=O)Cn2c(=O)oc3ccccc32)c1 ?
SR-BI HDL uptake: -13.2; TAG inh: -19.8; Vif imaging: 20.6; SR-BI DiI-HDL act: 13.2; SMARCA2 act: 8.8*; SMARCA2 conf: -2.7; VP16 Luc act: 0.9

How did COc1cccc(C(=O)Nc2cc(C(=O)NCCc3ccccc3)ccc2Cl)c1 do in these assays?
SR-BI HDL uptake: 51.8; Vif imaging: -2.0; SR-BI DiI-HDL act: -51.7; SMARCA2 act: 1.9

What do the screens show for `CN(c1ccccc1)S(=O)(=O)c1ccc(NC(=O)c2ccccc2C(=O)O)cc1`?
SR-BI HDL uptake: -1.1; TAG inh: 6.9; Vif imaging: -7.8; SR-BI DiI-HDL act: 1.1; SMARCA2 act: 0.9

Results for Cc1ccsc1C(=O)Nc1ccc(C(=O)O)cc1 ?
SR-BI HDL uptake: -8.5; Vif imaging: 2.6; SR-BI DiI-HDL act: 8.5; SMARCA2 act: 3.5

Results for CN(C)c1ccc(-c2ccc3c(=O)c4ccccc4n(C)c3c2)cn1 ?
SR-BI HDL uptake: 11.8; TAG inh: 2.4; Vif imaging: 7.5; SR-BI DiI-HDL act: -11.8; SMARCA2 act: 8.5*; SMARCA2 conf: 9.8*; VP16 Luc act: 10.8*

How did Cc1ccc(-c2noc(CSc3ccccc3)n2)cc1 do in these assays?
SR-BI HDL uptake: -7.5; TAG inh: -5.0; Vif imaging: -4.4; SR-BI DiI-HDL act: 7.5; SMARCA2 act: 9.3*; SMARCA2 conf: 2.8; VP16 Luc act: 8.2*

What do the screens show for `Nc1ccc2ccc(N)cc2c1`?
SMARCA2 act: 12.7*; SMARCA2 conf: -0.5; VP16 Luc act: 2.1

What do the screens show for `COc1cc(/C=N/N(c2ccccc2)c2ccccc2)ccc1O`?
SR-BI HDL uptake: 12.2; TAG inh: -7.3; Vif imaging: 3.7; SR-BI DiI-HDL act: -12.2; SMARCA2 act: -1.5

What do the screens show for `Cc1ccc(NS(=O)(=O)c2ccc(Cl)nc2)c(C)c1`?
SR-BI HDL uptake: 0.3; TAG inh: 4.9; Vif imaging: -4.9; SR-BI DiI-HDL act: -0.3; SMARCA2 act: -1.5

How did CC1CCN(c2ccc3c(c2)S(=O)(=O)c2cccc(C(=O)NCc4cccc(F)c4)c2C3=O)CC1 do in these assays?
SR-BI HDL uptake: 21.8; TAG inh: -24.0; Vif imaging: 8.1; SR-BI DiI-HDL act: -21.8; SMARCA2 act: 0.5

How did COc1ccc(N2CCN(C(=O)CN(C)S(=O)(=O)c3cnc[nH]3)CC2)cc1 do in these assays?
SR-BI HDL uptake: -26.7; Vif imaging: -0.4; SR-BI DiI-HDL act: 26.7; SMARCA2 act: 10.1*; SMARCA2 conf: -3.5; VP16 Luc act: 0.0

What do the screens show for `Cc1cccc(C)c1OCC(=O)N[C@@H](Cc1ccccc1)[C@@H](O)C[C@H](Cc1ccccc1)NC(=O)[C@H](C(C)C)N1CCCNC1=O`?
SMARCA2 act: -4.6

Results for O=C(/C=C/c1ccccc1)NC(=O)c1ccccc1O ?
SR-BI HDL uptake: -4.0; TAG inh: -0.7; Vif imaging: 9.3; SR-BI DiI-HDL act: 4.0; SMARCA2 act: 9.6*; SMARCA2 conf: 11.2*; VP16 Luc act: 6.4*

How did CCn1c(N)c(C(=O)NCc2cccnc2)sc1=S do in these assays?
SR-BI HDL uptake: 1.8; Vif imaging: -0.5; SR-BI DiI-HDL act: -1.8; SMARCA2 act: -3.4

What do the screens show for `CN(C)/C=C/C(=O)c1ccc2noc(-c3ccc(F)cc3)c2c1`?
SR-BI HDL uptake: 86.5*; Vif imaging: -6.8; SR-BI DiI-HDL act: -86.5; SMARCA2 act: 11.2*; SMARCA2 conf: -1.0; VP16 Luc act: -0.1

How did Cc1ccc(CNC(=O)COC(=O)c2ccc(Br)cc2)cc1 do in these assays?
SR-BI HDL uptake: -38.7; Vif imaging: 8.2; SR-BI DiI-HDL act: 38.7; SMARCA2 act: -1.5

Results for Nc1ccc(/C=C/C(=O)c2cccs2)cc1 ?
SR-BI HDL uptake: -16.5; Vif imaging: inconclusive; SR-BI DiI-HDL act: 16.5; SMARCA2 act: 11.6*; SMARCA2 conf: 9.1*; VP16 Luc act: 6.8*

How did Cc1cc(NC(=O)c2ccccc2[N+](=O)[O-])ccc1Br do in these assays?
SR-BI HDL uptake: 46.2; TAG inh: 10.0; Vif imaging: 7.0; SR-BI DiI-HDL act: -46.2; SMARCA2 act: 8.2*; SMARCA2 conf: 13.1*; VP16 Luc act: 6.3*

What do the screens show for `O=C(NCc1cccnc1)c1cccs1`?
SR-BI HDL uptake: -26.0; TAG inh: 1.8; Vif imaging: -1.9; SR-BI DiI-HDL act: 26.0; SMARCA2 act: 9.5*; SMARCA2 conf: 1.8; VP16 Luc act: -0.3
